Compounds with a hit are over-represented: about 6% of the library has one in this group of screens.
Fibroblast inh = blocks proliferation of human lung fibroblasts | LL 47 human lung fibroblast viability, ATP luminescence; stronger effect = lower value | viability, % at 10 µM | 1.1% of 85,000 active | AID 719;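 active means viability at or below 50% in the single dose screen; inactive means viability above 50%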;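 further: compound exposure lasted 72 h before the ATP readout; 100% = median luminescence of untreated cell-only wells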
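Material: Human LL 47 lung fibroblast cells | Input: 1,150 cells/well | Buffer or medium: IMEM plus 15% FBS | Compound dosing: 0.1% DMSO in all compound wells | Times: Overnight cell rest, 72 h compound treatment at 37 °C | Signal: CellTiter-Glo luminescence measuring cellular ATP | Measure: % viability versus median cells-only luminescence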
F-actin modifier = alters cytoskeleton assembly in HUVEC cells; HUVEC TNFa F-actin phalloidin imaging, high content; 0.18% of 91,000 active; inhibition, % at 2 µM;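 active means inhibition above the batch mean plus 3 SD and confirmed as a hit by visual image inspection, cut at about 30% in these data, passing the limit was not always enough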
HUVEC prolif 384 = human endothelial cell proliferation inhibition; viability, % at 10 µM (by protocol); 1.1% of 86,000 active; HUVEC proliferation, CellTiter-Glo luminescence, 72 h; stronger effect = lower value;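 active means viability at or below 30%; inactive means viability above 30%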;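 further: 100% = median luminescence of DMSO-only cell control wells on each plate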
Jurkat viability = cytotoxic compounds reducing Jurkat cell viability | 1.2% of 56,000 active | inhibition, % at 4 µM | Jurkat E6.1 viability, ATP luminescence, 48 h;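 active means inhibition above the mean inhibition of all tested compounds plus 3 SD, cut at about 28% in these data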
Pyk2 oligo antag = antagonists of human Pyk2 oligomerization. Q14289. Q293 cells, Pyk2 FERM NanoBiT luminescence; stronger effect = lower value. z-score (the deposit names both 25 µM and 10 µM). 0.83% of 99,000 active. AID 1347419;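 active means Z-score of -3 or lower, scaled per plate to the spread of control and sample wells; inactive means z-score above -3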;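 further: negative z-score means lost luminescence so less FERM oligomerization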
Target sequence (Q14289 whole entry, looked up): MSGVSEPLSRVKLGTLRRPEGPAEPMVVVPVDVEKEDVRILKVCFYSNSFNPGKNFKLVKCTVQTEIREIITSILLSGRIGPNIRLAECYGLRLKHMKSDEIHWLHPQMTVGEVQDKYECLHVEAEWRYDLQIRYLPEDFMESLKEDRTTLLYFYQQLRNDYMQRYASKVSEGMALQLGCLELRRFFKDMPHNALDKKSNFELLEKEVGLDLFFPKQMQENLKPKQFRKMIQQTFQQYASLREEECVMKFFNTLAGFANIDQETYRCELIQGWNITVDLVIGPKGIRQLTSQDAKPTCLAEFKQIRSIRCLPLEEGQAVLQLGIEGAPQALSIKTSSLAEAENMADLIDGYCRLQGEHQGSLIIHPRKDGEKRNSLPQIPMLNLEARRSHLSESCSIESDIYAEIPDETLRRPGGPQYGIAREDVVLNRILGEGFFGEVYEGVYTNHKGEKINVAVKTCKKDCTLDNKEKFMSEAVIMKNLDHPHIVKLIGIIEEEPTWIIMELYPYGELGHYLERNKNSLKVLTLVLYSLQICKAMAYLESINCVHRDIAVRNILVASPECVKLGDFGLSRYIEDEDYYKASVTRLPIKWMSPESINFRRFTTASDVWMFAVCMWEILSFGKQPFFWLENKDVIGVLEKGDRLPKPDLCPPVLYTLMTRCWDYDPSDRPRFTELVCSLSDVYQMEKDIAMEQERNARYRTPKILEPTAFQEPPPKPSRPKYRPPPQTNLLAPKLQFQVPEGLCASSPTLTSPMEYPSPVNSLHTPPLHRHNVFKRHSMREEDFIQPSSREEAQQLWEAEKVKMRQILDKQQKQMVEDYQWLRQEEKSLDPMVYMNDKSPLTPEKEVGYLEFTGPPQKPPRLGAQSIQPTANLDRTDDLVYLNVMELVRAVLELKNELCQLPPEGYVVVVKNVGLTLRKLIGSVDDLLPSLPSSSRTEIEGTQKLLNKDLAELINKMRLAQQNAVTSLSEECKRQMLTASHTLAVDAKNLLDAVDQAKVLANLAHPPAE
H69AR growth 86K = blocks growth of human H69AR lung tumor cells. viability, % at 10 µM. H69AR lung tumor viability, ATP luminescence, 72 h; stronger effect = lower value. AID 598. 6% of 85,000 active;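 active means viability at or below 40%; inactive means viability above 40%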;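 further: multidrug resistant small cell line overexpressing MRP-1 efflux transporter; 100% = mean luminescence of untreated control wells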
* marks the source's active call; other numbers are inactive results; . = no result given.

SMILES	Fibroblast inh	F-actin modifier	HUVEC prolif 384	Jurkat viability	Pyk2 oligo antag	H69AR growth 86K
CSc1nc(N)nc(SC2C=CCCC2)c1C#N (centres undefined)	98	5	98	6	-0.56	63
Cc1ccc(/C=C/C2=Cc3c(sc(NC(=O)CSc4n[nH]c(N)n4)c3C#N)C(C)(C)C2)o1	68	.	73	-3	.	29*
Cc1cc(C)c(C(=O)CSc2nnc(-c3ccccc3Br)o2)cc1C	94	1	62	1	0.37	72
O=S(=O)(c1ccc(Br)cc1)N1CCN(c2ccc3nnc(-c4ccccc4)n3n2)CC1	101	-1	82	.	.	30*
COc1cccc(-n2c(SCC(N)=O)nc3c([nH]c4ccccc43)c2=O)c1	66	.	72	.	-0.11	23*
O=C(CSc1ncnc2sc3c(c12)CCCC3)c1ccco1	102	-6	92	1	-0.98	91
N#Cc1c(N2CCN(C(=O)c3ccccc3)CC2)nc(-c2ccccc2)c2c1CCCC2	91	-18	69	.	-2.4	14*
COc1ccc2[nH]c(=O)c(CN(Cc3ccc4c(c3)OCO4)C(C)=O)cc2c1	103	36*	87	4	1.2	74
CCCCN(C(=O)NC(=O)Nc1nc2ccc(OC)cc2s1)S(C)(=O)=O	.	4	.	.	1.1	.
CN(c1ccccc1)S(=O)(=O)c1cc(C(=O)N2CCN(c3ccccn3)CC2)ccc1Cl	93	-1	82	.	-0.92	71
O=c1c(/C=C(\O)c2ccccc2)nc2ccccc2n1-c1ccccc1	104	-9	112	.	1.3	39*
COc1ccc(-c2nn(-c3ccccc3)cc2C(=O)n2nnc3ccccc32)cc1	99	-3	77	.	0.08	23*
Cc1nc(N2CCN(C(=O)c3ccc(Cl)cc3)CC2)c(C#N)c2c1COC(C)(C)C2	95	4	99	.	1.7	37*
CC1(C)Cc2ccccc2C2CC(O)C(=O)N21 (centres undefined)	93	29	105	7	0.37	90
CCOc1ccc(NC(=O)CCCc2cc(-c3ccc(OCC)cc3)on2)cc1	88	0	94	.	-0.28	51
CC(Cc1ccc(O)c(O)c1)C(C)Cc1ccc(O)c(O)c1 (centres undefined)	93	.	70	.	.	33*
O=C(Nc1ccccc1N1CCN(C(=O)c2ccccc2)CC1)c1cc2ccccc2o1	.	0	71	-1	-2.9	56
O=C(O)C1CCCCC1C(=O)Nc1ccc2c(c1)OCCO2 (centres undefined)	102	-14	98	-4	0.55	92
O=c1c2ccccc2nc(-c2cccc(Cl)c2)n1O	101	-40	100	14	0.5	23*
CCOc1cc(C2c3c(oc4cc(C)c(Cl)cc4c3=O)C(=O)N2Cc2ccco2)ccc1O (centres undefined)	53	7	41	-4	0.3	3.1*
CSCCOC(=O)C1=C(C)Nc2ccc(C)cc2S1	90	12	81	.	-0.35	28*
Cc1cc(NC(=O)CSc2nc(C3CC3)nc3sc(C)c(C)c23)no1	67	7	72	.	0.02	24*
Cc1oc(-c2ccccc2)cc1C(=O)Nc1cccc(C(=O)O)c1	103	13	82	5	-0.82	81
COc1cc2nc(NC(=O)c3ccccc3)[nH]c(=O)c2cc1OC	101	2	103	.	-1.8	65
c1cnc2ccc(C(c3nnnn3C3CCCC3)N3CCN4CCCC4C3)cc2c1 (centres undefined)	105	-3	98	.	0.46	94
SMILES	Fibroblast inh	F-actin modifier	HUVEC prolif 384	Jurkat viability	Pyk2 oligo antag	H69AR growth 86K
CS(=O)(=O)N(CC(=O)NCCC1=CCCCC1)c1ccc2c(c1)OCO2	96	-9	113	4	0.12	90
C=CCn1c(SCc2ccc(C(=O)OC)cc2)nnc1-c1sc(N)nc1C	.	.	.	-2	.	.
O=C(CC1C(=O)N(c2ccc(Cl)cc2)C(=S)N1CCc1ccncc1)Nc1ccc(F)cc1 (centres undefined)	.	-14	.	.	1	.
CCN(CC)C(=O)c1ccc(S(=O)(=O)N2CCC(c3nc4ccccc4s3)CC2)cc1	96	.	82	.	-1.2	48
O=S(=O)(/C=C/c1ccccc1)n1cnc2ccccc21	68	11	84	-6	-0.67	20*
CCOC(=O)COn1c2c(c3c4no[n+]([O-])c4ccc31)CCCC2	105	8	92	5	-0.13	.
Cn1c(NC(=O)c2ccco2)cc(=O)n(C)c1=O	96	-9	99	-2	0.47	24*
COc1ccccc1C(=O)N1CCN(c2cccc(C(F)(F)F)c2)CC1	63	-60	63	82*	0.08	15*
Cc1ccc(/C(N)=N/OC(=O)/C=C/c2ccccc2)cc1	95	0	98	.	1.6	100
O=C1/C(=C\c2ccc3ccccc3c2)CCCc2ccccc21	64	-10	64	.	0.08	17*
C=CCSc1nc(N)c(C#N)c(-c2ccc(C)cc2)c1C#N	.	-16	.	6	-3.5*	.
CCc1ccc(/C=c2\s/c(=C\C(=O)C(C)(C)C)[nH]c2=O)cc1	84	3	47	.	-2.3	14*
COc1ccc(/C=C/C(=O)NC(=S)NNC(=O)c2ccco2)cc1	63	11	43	.	-0.5	31*
CCC(=O)N1CCN(c2ccccc2NC(=O)COc2ccccc2Cl)CC1	89	8	80	8	-2.3	67
Cn1c(Cl)cnc1C(O)c1ccccc1 (centres undefined)	98	-26	105	-3	-0.12	93
CCS(=O)(=O)N1CCC(C(=O)NC2CCCCC2)CC1	97	31*	99	4	1.1	99
COc1cc(C2c3c(oc4ccccc4c3=O)C(=O)N2Cc2ccco2)ccc1O (centres undefined)	95	7	86	.	-0.64	85
O=c1c(-c2cc3ccccc3o2)[n+]([O-])c2ccccc2n1OCc1ccccn1	94	-2	66	.	-0.11	36*
CN1CC=C2C(C#N)=C(N)C(C#N)(C#N)[C@H](c3cccs3)[C@H]2C1	85	3	91	.	-0.66	35*
COc1ccccc1NC(=O)CSC(N)=O	89	2	56	.	-0.43	28*
CCOC(=O)C1=C(CSc2nc(CC)c(C)cc2C#N)OC(N)=C(C#N)C1c1ccccc1 (centres undefined)	78	-36	78	.	-1.1	28*
Cc1ccccc1OCC(=O)Nc1ccc2c(c1)COC2=O	107	36*	98	7	-0.08	103
O=C(CCN1CCc2ccccc2C(c2ccccc2)C1)c1ccc2c(c1)OCCO2 (centres undefined)	91	-2	86	.	1.4	1.6*
Cn1nc(C(F)(F)F)cc1C(=O)NC1CCCCCC1	.	-16	.	.	0.41	.
CSc1ccc(CNc2ccc(C)cc2)cc1	.	20	.	.	-0.04	.
O=C(Nc1ccc(F)cc1)N(Cc1ccco1)Cc1cc2cc3c(cc2[nH]c1=O)OCO3	94	-10	77	-4	0.42	31*
O=c1c2ccccc2n(Cc2ccc(Cl)cc2)c(=O)n1Cc1ccco1	89	.	63	-4	-2.1	70
COC(=O)Nc1ccc(S(=O)(=O)N2c3ccccc3CCC2C)cc1 (centres undefined)	49*	.	69	92*	-3.2*	16*
CCOC(=O)C1=C(O)/C(=C\c2cccc(OC)c2)N=C1C	.	-3	.	.	-0.16	.

From PubChem BioAssay
